The source of these data is ChEMBL document CHEMBL1121879, “In vitro activity of 2-alkyl-3-hydroxy-1,4-naphthoquinones against Theileria parva” (1981).

In brackets after ≈: the same amount, converted by molar mass. Where only a bound is given, the exact number is not on record here.

This test relates to Theileria parva. Nature of the test: In vitro concentration required to reduce the proportion of schizont infected cells in the culture to 50% of that of untreated control in the 48 hr incubation period. In kind it is functional. As to conditions: read-out: ED50 (the source's name). The method, boiled down:
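T. parva-infected cell cultures were exposed to fourfold serial dilutions of each drug for 48 h, and the proportion of schizont-infected cells was compared with untreated controls. ED50 was expressed in mg/L, with at least two tests per compound.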
`O=C1C(O)=C(C2CCC(C3CCCCC3)CC2)C(=O)c2ccccc21` (centres undefined): the EC50 was determined as 0.006 µg/mL (≈ 0.0177 µM).

`O=C1C(O)=C(C2CCCCC2)C(=O)c2ccccc21` [PARVAQUONE]: the EC50 was determined as 0.006 µg/mL (≈ 0.0234 µM).

Consider `NC1=C(CC2CCCCC2)C(=O)c2ccccc2C1=O`, for which the EC50 was more than 10 µg/mL.

In the case of `O=C1C(=O)c2ccccc2C(O)=C1C1CCCCCC1`, the EC50 was determined as 0.01 µg/mL (≈ 0.037 µM).

As to `O=C1C(O)=C(CCCCCCCCC2CCCCC2)C(=O)c2ccccc21` [MENOCTONE], the EC50 was 0.06 µg/mL (≈ 0.163 µM).

For `CCCCCCCCCCCCCC1=C(O)C(=O)c2ccccc2C1=O`, the EC50 was 0.006 µg/mL (≈ 0.0168 µM).

Turning to `O=C1C(=O)c2ccccc2C(O)=C1CCCCCC1CCCCC1`, the EC50 is 0.03 µg/mL (≈ 0.0919 µM).

`CCCCCC1=C(O)C(=O)c2ccccc2C1=O`: the EC50 was found to be 1 µg/mL (≈ 4.09 µM).

As for `O=C1C(=O)c2ccccc2C(O)=C1CCCC1CCCCC1`, the EC50 was determined as 0.06 µg/mL (≈ 0.201 µM).

For the compound `O=C1C(=O)c2ccccc2C(O)=C1CC1CCCCC1`, the EC50 amounted to 0.03 µg/mL (≈ 0.111 µM).

With `O=C1C(=O)c2ccccc2C(O)=C1CCCCCCCC1CCCCC1`, the EC50 is 0.05 µg/mL (≈ 0.141 µM).

Turning to `O=C1C(=O)c2ccccc2C(O)=C1CCC1CCCCC1`, the EC50 was found to be 0.08 µg/mL (≈ 0.281 µM).

For the compound `O=C1C(=O)c2ccccc2C(O)=C1NC(=O)C1CCCCC1`, the EC50 was more than 10 µg/mL.

In the case of `CCCCCCCCCCCCCCCCC1=C(O)C(=O)c2ccccc2C1=O`, the EC50 was found to be 0.01 µg/mL (≈ 0.0251 µM).

For `O=C1C(=O)c2ccccc2C(O)=C1C1CCCC1`, the EC50 was determined as 3.7 µg/mL (≈ 15.3 µM).

With `CCCCCCCCCCCCCCCCCC1=C(O)C(=O)c2ccccc2C1=O`, the EC50 was found to be 0.01 µg/mL (≈ 0.0242 µM).

As to `O=C1C(=O)c2ccccc2C(O)=C1CSC1CCCCC1`, the EC50 is more than 10 µg/mL.

Consider `O=C1C(=O)c2ccccc2C(O)=C1C1CCCCCCCCCCC1`, for which the EC50 was found to be 0.09 µg/mL (≈ 0.264 µM).

`CCCCCCCCCCCCCCC1=C(O)C(=O)c2ccccc2C1=O`: the EC50 is 0.006 µg/mL (≈ 0.0162 µM).

On to `CCCCCCCCCC1=C(O)C(=O)c2ccccc2C1=O`, for which the EC50 was determined as 0.13 µg/mL (≈ 0.433 µM).

For `O=C1C(O)=C(CCCCCC2=C(O)C(=O)c3ccccc3C2=O)C(=O)c2ccccc21`, the EC50 was more than 10 µg/mL.

Regarding `O=C1C(=O)c2ccccc2C(O)=C1SC1CCCCC1`, the EC50 was found to be 6.5 µg/mL (≈ 22.5 µM).

`O=C1C(=O)c2ccccc2C(O)=C1c1ccccc1`: the EC50 was more than 10 µg/mL.

For `O=C1C(O)=C(CCCCCCCCCCC2=C(O)C(=O)c3ccccc3C2=O)C(=O)c2ccccc21`, the EC50 amounted to 10 µg/mL (≈ 20.6 µM).

With `O=C1C(O)=C(CCCCCCC2=C(O)C(=O)c3ccccc3C2=O)C(=O)c2ccccc21`, the EC50 was more than 10 µg/mL.

On to `O=C1C(=O)c2ccccc2C(O)=C1C1CCCCCCC1`, for which the EC50 was determined as 0.007 µg/mL (≈ 0.0246 µM).

As for `O=C1C(=O)c2ccccc2C(O)=C1CCCCC1CCCCC1`, the EC50 came to 0.06 µg/mL (≈ 0.192 µM).

Regarding `O=C1C(O)=C(NCC2CCCCC2)C(=O)c2ccccc21`, the EC50 was more than 10 µg/mL.

Regarding `CCCCCCCCCCCCC1=C(O)C(=O)c2ccccc2C1=O`, the EC50 stood at 0.05 µg/mL (≈ 0.146 µM).

For `O=C1C(O)=C(CCCCCCCCC2=C(O)C(=O)c3ccccc3C2=O)C(=O)c2ccccc21`, the EC50 turned out to be 1 µg/mL (≈ 2.18 µM).

Regarding `COc1ccc2c(c1)C(=O)C(C1CCCCCC1)=C(O)C2=O`, the EC50 was more than 10 µg/mL.

As for `O=C1C(Cl)=C(CC2CCCCC2)C(=O)c2ccccc21`, the EC50 was more than 10 µg/mL.

For `CC(=O)OC1=C(CC2CCCCC2)C(=O)c2ccccc2C1=O`, the EC50 came to 1 µg/mL (≈ 3.2 µM).

Turning to `O=C1C(=O)c2ccccc2C(O)=C1C1CC1`, the EC50 was 10 µg/mL (≈ 46.7 µM).

Regarding `O=C1C(=O)c2ccccc2C(O)=C1C1CCCOC1` (centres undefined), the EC50 was 6.8 µg/mL (≈ 26.3 µM).

For `O=C1C(=O)c2ccccc2C(O)=C1C1CC2CCC1C2` (centres undefined), the EC50 was 0.06 µg/mL (≈ 0.224 µM).

`O=C1C(O)=C(C2C=CCCC2)C(=O)c2ccccc21` (centres undefined): the EC50 was determined as 1.5 µg/mL (≈ 5.9 µM).

Turning to `O=C1C(=O)c2ccccc2C(O)=C1C1CCC1`, the EC50 was 10 µg/mL (≈ 43.8 µM).

Turning to `CCCCCCCCCCCCCCCC1=C(O)C(=O)c2ccccc2C1=O`, the EC50 is 0.01 µg/mL (≈ 0.026 µM).
